Laboratory results taken from ChEMBL document CHEMBL1944596, “7,8-dichloro-1-oxo-β-carbolines as a versatile scaffold for the development of potent and selective kinase inhibitors with unusual binding modes” (J Med Chem, 2012).

Columns and labels:
[1] = target: T1, Serine/threonine-protein kinase pim-3 (Homo sapiens, UniProt Q86V86); assay: Inhibition of PIM3 using ATP as substrate
K562 = assay: Growth inhibition of human K562 cells after 48 hrs by WST-1 assay; type: functional, cell-based; conditions: K562, 48 h
Outline: (§1)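 Compound (0–10 μM) added to the culture medium and incubated 48 h. Proliferation and viability read by WST-1 reagent. Survival expressed as percentage of control cultures and IC50 derived by curve fitting.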

[2] = target: T1, Serine/threonine-protein kinase pim-3; assay: Binding affinity to PIM3 assessed as change in thermal denaturation at 10 uM by thermal stability shift assay
Outline: (§2)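 Each compound was screened across a kinase panel by thermal stability shift assay. The read-out was the shift in protein melting temperature (ΔTm, in °C) relative to the unliganded kinase. A ΔTm of 4.0 °C served as the hit cutoff.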

[3] = target: T2, Serine/threonine-protein kinase 17A (Homo sapiens) (UniProt Q9UEE5); assay: Binding affinity to DRAK1 assessed as change in thermal denaturation at 10 uM by thermal stability shift assay; outline: as §2
T2 sequence (whole entry): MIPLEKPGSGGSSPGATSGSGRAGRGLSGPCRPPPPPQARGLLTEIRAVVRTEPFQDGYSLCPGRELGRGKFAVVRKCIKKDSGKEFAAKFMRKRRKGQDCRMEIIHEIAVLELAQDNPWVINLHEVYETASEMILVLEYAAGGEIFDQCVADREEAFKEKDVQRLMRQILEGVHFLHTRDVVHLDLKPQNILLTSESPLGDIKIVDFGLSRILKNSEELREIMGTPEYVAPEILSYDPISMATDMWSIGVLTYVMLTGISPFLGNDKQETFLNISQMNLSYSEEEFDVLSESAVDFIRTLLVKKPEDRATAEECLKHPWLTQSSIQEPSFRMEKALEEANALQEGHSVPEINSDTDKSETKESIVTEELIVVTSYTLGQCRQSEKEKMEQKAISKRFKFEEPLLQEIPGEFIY

[4] = target: T3, Serine/threonine-protein kinase pim-1 (Homo sapiens, UniProt P11309); assay: Binding affinity to PIM1 assessed as change in thermal denaturation at 10 uM by thermal stability shift assay; outline: as §2
[5] = Binding affinity to RSK4beta assessed as change in thermal denaturation at 10 uM by thermal stability shift assay; outline: as §2
[6] = target: Phosphatidylinositol 3-kinase catalytic subunit type 3 (Homo sapiens, UniProt Q8NEB9); assay: Inhibition of VPS34 using ATP as substrate
Chain of Phosphatidylinositol 3-kinase catalytic subunit type 3 (Q8NEB9 whole entry): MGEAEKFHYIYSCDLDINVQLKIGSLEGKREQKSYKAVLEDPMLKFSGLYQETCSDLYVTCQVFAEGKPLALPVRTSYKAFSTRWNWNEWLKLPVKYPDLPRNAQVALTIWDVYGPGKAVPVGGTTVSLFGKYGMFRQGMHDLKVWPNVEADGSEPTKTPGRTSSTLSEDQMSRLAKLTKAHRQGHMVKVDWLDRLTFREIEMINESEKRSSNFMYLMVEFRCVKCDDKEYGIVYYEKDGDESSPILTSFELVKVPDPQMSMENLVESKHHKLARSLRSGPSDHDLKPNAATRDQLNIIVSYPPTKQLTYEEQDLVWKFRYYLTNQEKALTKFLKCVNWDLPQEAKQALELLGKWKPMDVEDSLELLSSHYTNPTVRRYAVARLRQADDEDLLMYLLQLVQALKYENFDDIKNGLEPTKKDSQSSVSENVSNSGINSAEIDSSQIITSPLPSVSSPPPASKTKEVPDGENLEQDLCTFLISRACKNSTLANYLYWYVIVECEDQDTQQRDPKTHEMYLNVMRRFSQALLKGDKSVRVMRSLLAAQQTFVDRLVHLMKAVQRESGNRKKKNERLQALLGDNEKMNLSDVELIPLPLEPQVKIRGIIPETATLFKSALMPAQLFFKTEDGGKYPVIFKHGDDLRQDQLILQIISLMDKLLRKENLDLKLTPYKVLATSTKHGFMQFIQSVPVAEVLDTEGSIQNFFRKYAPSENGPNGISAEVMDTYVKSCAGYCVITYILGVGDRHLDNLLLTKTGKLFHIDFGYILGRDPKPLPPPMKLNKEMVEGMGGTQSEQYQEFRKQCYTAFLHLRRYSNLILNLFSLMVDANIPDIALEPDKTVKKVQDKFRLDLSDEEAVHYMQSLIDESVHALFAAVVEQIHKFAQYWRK

[7] = target: AP2-associated protein kinase 1 (Homo sapiens) (UniProt Q2M2I8); assay: Binding affinity to AAK1 assessed as change in thermal denaturation at 10 uM by thermal stability shift assay; outline: as §2
[8] = Inhibition of PKA using ATP as substrate
[9] = target: Death-associated protein kinase 3 (Homo sapiens) (UniProt O43293); assay: Binding affinity to N-terminus His6-tagged DAPK3 expressed in Escherichia coli BL21 (DE3) cells coexpressing pCOEX assessed as change in thermal denaturation at 10 uM by thermal stability shift assay
Outline: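 DAPK3 was expressed in E. coli grown in TB with kanamycin and chloramphenicol at 37 °C, cooled to 25 °C, and induced with 0.5 mM IPTG. Binding was read as thermal-shift ΔTm in °C.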

[10] = target: Phosphatidylinositol 4,5-bisphosphate 3-kinase catalytic subunit delta isoform (Homo sapiens, UniProt O00329); assay: Inhibition of PI3Kdelta using ATP as substrate
Chain of Phosphatidylinositol 4,5-bisphosphate 3-kinase catalytic subunit delta isoform (O00329 whole entry, canonical isoform): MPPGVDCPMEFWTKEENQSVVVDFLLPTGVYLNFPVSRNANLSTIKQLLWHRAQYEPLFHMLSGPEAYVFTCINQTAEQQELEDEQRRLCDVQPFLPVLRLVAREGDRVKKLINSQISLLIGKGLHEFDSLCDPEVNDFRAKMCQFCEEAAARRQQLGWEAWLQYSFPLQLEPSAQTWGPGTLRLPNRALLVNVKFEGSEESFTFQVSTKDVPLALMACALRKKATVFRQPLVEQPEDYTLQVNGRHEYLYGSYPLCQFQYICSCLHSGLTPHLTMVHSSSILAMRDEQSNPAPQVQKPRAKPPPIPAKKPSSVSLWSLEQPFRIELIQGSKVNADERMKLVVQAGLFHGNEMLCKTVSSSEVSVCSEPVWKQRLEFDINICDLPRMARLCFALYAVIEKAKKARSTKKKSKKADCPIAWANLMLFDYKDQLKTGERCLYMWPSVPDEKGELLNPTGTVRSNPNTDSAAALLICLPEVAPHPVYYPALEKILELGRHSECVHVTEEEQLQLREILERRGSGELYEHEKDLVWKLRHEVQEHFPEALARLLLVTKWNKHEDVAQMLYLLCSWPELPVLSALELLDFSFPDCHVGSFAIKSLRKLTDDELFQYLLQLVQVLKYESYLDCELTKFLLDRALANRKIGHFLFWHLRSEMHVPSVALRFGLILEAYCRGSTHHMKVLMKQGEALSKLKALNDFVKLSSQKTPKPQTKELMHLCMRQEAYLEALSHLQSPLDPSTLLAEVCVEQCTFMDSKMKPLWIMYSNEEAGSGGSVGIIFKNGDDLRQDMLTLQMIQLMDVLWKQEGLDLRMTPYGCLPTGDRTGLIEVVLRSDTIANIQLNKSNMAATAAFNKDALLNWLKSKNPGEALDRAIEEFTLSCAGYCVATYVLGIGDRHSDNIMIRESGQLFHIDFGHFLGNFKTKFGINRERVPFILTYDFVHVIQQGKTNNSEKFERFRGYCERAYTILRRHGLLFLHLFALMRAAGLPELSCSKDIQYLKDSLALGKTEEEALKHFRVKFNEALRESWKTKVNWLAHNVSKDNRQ

[11] = target: T4, Serine/threonine-protein kinase pim-2 (Homo sapiens, UniProt Q9P1W9); assay: Binding affinity to PIM2 assessed as change in thermal denaturation at 10 uM by thermal stability shift assay; outline: as §2
[12] = target: Phosphatidylinositol 4,5-bisphosphate 3-kinase catalytic subunit gamma isoform (Homo sapiens, UniProt P48736); assay: Inhibition of PI3Kgamma using ATP as substrate
[13] = target: Protein kinase C theta type (Homo sapiens, UniProt Q04759); assay: Inhibition of PKCtheta using ATP as substrate
[14] = target: Dual specificity protein kinase CLK4 (Homo sapiens) (UniProt Q9HAZ1); assay: Binding affinity to CLK4 assessed as change in thermal denaturation at 10 uM by thermal stability shift assay; outline: as §2
Chain of Dual specificity protein kinase CLK4 (Homo sapiens) (Q9HAZ1 whole entry, looked up): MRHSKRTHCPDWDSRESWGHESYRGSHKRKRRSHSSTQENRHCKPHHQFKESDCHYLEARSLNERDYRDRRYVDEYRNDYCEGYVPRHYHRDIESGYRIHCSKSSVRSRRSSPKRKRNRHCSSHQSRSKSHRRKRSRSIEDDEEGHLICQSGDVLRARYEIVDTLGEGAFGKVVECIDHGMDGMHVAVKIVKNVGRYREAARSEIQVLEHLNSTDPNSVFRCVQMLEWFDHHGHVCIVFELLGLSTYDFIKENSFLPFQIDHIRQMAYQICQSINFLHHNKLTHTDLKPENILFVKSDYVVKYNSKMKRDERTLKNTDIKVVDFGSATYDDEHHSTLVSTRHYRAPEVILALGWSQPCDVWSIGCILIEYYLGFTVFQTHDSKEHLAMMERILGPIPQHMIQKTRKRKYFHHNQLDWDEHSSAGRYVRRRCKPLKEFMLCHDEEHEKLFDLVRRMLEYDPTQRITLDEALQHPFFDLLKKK

MV4-11 = assay: Inhibition of PIM-mediated 4E-BP1 phosphorylation in human MV4-11 cells after 180 mins by Western blot analysis; type: cell-based
Outline: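 MV4;11 cells at 5 × 10^5/mL in RPMI 1640 with 10% FCS, 37 °C, 5% CO2, treated at 0–10 μM for varied times. Lysed on ice in Triton X-100 buffer with NaF, Na3VO4 and protease inhibitors. 50 μg protein run on 15% SDS–PAGE and blotted for phospho-4E-BP1 with HRP chemiluminescence. Reprobed for total 4E-BP1 and β-actin as loading controls.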

[15] = target: Serine/threonine-protein kinase mTOR (Homo sapiens, UniProt P42345); assay: Inhibition of mTOR using ATP as substrate
[16] = target: Phosphatidylinositol 4,5-bisphosphate 3-kinase catalytic subunit beta isoform (Homo sapiens, UniProt P42338); assay: Inhibition of PI3Kbeta using ATP as substrate
Chain of Phosphatidylinositol 4,5-bisphosphate 3-kinase catalytic subunit beta isoform (P42338 whole entry, canonical isoform): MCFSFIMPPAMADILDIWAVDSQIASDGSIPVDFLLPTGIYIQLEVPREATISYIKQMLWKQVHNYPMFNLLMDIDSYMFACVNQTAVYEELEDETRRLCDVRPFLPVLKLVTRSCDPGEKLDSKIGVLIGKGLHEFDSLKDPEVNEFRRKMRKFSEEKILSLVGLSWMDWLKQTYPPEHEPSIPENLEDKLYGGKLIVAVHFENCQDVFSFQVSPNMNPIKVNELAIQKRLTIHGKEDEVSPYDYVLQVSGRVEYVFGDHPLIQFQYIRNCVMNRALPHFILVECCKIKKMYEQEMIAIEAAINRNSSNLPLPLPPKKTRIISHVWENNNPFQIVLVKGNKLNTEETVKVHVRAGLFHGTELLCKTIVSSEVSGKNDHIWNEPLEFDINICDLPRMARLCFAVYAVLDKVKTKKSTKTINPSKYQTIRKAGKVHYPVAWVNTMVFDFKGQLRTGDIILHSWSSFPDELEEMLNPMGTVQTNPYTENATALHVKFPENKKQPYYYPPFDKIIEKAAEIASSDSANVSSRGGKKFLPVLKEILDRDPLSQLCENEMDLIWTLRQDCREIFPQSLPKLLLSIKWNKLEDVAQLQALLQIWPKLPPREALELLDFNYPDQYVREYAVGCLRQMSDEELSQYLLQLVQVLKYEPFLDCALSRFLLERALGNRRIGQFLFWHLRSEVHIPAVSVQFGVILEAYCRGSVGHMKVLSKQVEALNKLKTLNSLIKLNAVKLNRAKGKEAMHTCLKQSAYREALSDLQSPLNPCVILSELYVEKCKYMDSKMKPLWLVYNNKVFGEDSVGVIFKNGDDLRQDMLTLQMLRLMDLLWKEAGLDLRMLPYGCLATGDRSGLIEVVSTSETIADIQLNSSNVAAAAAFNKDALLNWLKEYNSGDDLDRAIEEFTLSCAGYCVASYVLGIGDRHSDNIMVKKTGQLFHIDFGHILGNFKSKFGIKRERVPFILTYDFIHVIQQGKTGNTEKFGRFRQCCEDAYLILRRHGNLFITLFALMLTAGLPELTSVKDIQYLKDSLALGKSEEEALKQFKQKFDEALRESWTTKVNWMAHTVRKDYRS

[17] = Growth inhibition of human SEM cells after 48 hrs by WST-1 assay; type: functional, cell-based; outline: as §1
[18] = target: Vascular endothelial growth factor receptor 2 (Homo sapiens, UniProt P35968); assay: Inhibition of KDR using ATP as substrate
[19] = target: Rho-associated protein kinase 2 (Homo sapiens, UniProt O75116); assay: Inhibition of ROCK2 using ATP as substrate
[20] = target: Ribosomal protein S6 kinase alpha-1 (Homo sapiens) (UniProt Q15418); assay: Binding affinity to RSK1 assessed as change in thermal denaturation at 10 uM by thermal stability shift assay
Chain of Ribosomal protein S6 kinase alpha-1 (Homo sapiens) (Q15418 whole entry, looked up): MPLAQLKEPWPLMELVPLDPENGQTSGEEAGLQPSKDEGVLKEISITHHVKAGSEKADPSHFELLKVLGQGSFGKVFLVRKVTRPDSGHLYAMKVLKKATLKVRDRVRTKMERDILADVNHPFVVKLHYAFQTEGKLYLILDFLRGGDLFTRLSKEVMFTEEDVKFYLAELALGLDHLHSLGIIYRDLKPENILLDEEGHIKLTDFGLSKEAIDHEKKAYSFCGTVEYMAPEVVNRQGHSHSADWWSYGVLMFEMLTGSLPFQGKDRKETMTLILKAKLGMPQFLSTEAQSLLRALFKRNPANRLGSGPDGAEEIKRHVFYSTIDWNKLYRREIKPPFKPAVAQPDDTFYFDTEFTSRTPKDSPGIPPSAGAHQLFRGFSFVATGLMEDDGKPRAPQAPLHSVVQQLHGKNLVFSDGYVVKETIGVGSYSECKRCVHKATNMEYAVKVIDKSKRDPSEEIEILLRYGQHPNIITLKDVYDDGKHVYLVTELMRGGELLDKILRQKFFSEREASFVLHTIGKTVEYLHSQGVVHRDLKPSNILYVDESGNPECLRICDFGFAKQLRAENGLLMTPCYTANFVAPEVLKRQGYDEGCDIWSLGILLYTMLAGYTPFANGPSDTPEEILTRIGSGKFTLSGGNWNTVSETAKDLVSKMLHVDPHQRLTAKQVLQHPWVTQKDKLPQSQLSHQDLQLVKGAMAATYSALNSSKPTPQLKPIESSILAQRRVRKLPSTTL

[21] = target: T3, Serine/threonine-protein kinase pim-1; assay: Inhibition of PIM1 using ATP as substrate
[22] = target: BMP-2-inducible protein kinase (Homo sapiens) (UniProt Q9NSY1); assay: Binding affinity to BIKE assessed as change in thermal denaturation at 10 uM by thermal stability shift assay; outline: as §2
[23] = Inhibition of S6K using ATP as substrate
[24] = target: Proto-oncogene tyrosine-protein kinase receptor Ret (Homo sapiens, UniProt P07949); assay: Inhibition of RET using ATP as substrate
[25] = target: MAP kinase-activated protein kinase 5 (Homo sapiens, UniProt Q8IW41); assay: Inhibition of MK5 using ATP as substrate
Chain of MAP kinase-activated protein kinase 5 (Q8IW41 whole entry): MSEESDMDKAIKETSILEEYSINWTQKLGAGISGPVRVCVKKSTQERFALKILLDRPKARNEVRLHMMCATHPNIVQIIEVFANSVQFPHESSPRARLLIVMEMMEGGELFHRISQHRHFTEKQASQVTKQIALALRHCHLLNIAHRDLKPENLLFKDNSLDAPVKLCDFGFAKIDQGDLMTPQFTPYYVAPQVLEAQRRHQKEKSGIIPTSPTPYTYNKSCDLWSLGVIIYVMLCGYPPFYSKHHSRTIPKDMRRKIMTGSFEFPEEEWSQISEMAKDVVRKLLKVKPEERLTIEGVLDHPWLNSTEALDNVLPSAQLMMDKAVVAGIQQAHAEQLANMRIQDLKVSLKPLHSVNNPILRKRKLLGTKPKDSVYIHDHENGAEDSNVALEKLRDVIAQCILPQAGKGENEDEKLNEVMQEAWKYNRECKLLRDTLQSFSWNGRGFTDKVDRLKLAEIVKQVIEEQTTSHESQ

[26] = target: T4, Serine/threonine-protein kinase pim-2; assay: Inhibition of PIM2 using ATP as substrate
Target sequence in this assay (Q9P1W9 whole entry, canonical isoform): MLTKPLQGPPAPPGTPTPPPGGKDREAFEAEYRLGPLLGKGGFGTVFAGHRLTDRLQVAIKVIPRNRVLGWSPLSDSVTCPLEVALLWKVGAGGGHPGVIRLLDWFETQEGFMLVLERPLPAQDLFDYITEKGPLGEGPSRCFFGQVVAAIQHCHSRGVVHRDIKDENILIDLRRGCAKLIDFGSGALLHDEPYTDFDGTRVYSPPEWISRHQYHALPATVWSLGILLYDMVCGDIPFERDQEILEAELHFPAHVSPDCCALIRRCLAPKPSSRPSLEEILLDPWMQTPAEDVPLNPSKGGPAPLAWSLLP

[27] = target: Protein kinase C alpha type (Homo sapiens, UniProt P17252); assay: Inhibition of PKCalpha using ATP as substrate

With Cn1c2c(c3ccc(Cl)c(Cl)c31)C(C#N)C1(CCNCC1)NC2=O (racemic) the IC50 [1] was 90 nM, the IC50 (K562) was 6490 nM and the ΔTm [2] was 9.6 °C. It also gave a ΔTm [3] of 4.3 °C, a ΔTm [4] of 10.7 °C and a ΔTm [5] of 0.8 °C. The IC50 [6] was > 9100 nM, the ΔTm [7] was 1.5 °C and the IC50 [8] was 77 nM. For the same compound, the ΔTm [9] was 10.6 °C, the IC50 [10] was 4700 nM and the ΔTm [11] was 6.5 °C. The IC50 [12] was 3100 nM, the IC50 [13] was 1400 nM and the ΔTm [14] was 4.6 °C. The inhibition (MV4-11) was “Dose-dependent effect”, the IC50 [15] was > 9100 nM and the IC50 [16] was 8600 nM. For the same compound, the IC50 [17] was 4680 nM, the IC50 [18] was 7200 nM and the IC50 [19] was 220 nM. It also gave a ΔTm [20] of 1 °C, an IC50 [21] of 60 nM and a ΔTm [22] of 1 °C. It also gave an IC50 [23] of 230 nM, an IC50 [24] of 7700 nM and an IC50 [25] of 1700 nM. It also gave an IC50 [26] of 240 nM and an IC50 [27] of 2200 nM.
